Measured values: ChEMBL document CHEMBL1165950, “Design and synthesis of new potent anticancer pyrazoles with high FLT3 kinase inhibitory selectivity” (Bioorg Med Chem, 2010)

Assays:
Format in all cases: functional
NCI/ADR-RES = test: Cytotoxicity against human NCI/ADR-RES cells assessed as cell growth at 100 nM after 48 hrs by sulforhodamine B assay; conditions: read-out: Activity
MDA-MB-231 = test: Cytotoxicity against human MDA-MB-231 cells assessed as cell growth at 0.001 uM after 48 hrs by sulforhodamine B assay; conditions: MDA-MB-231, 48 h, read-out: Activity
PC-3 = test: Cytotoxicity against human PC3 cells assessed as cell growth at 100 nM after 48 hrs by sulforhodamine B assay; conditions: PC-3, 48 h, read-out: Activity
SK-OV-3 = test: Cytotoxicity against human SKOV3 cells assessed as cell growth at 10 uM; conditions: read-out: Activity
How it was run: (§1)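 NCI-60 screen: cells grown in RPMI 1640 with 5% FBS and 2 mM L-glutamine, plated at 5000–40,000 cells/well according to doubling time, and preincubated 24 h at 37 °C, 5% CO2. The single 10 µM dose (DMSO stock) was added, then incubated 48 h. Cells were TCA-fixed and stained with 0.4% SRB, read at 515 nm, and growth % calculated against time-zero and control plates.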

HT-29 = test: Cytotoxicity against human HT-29 cells assessed as cell growth at 0.01 uM after 48 hrs by sulforhodamine B assay; conditions: HT-29, 48 h, read-out: Activity
SF-539 [1] = test: Cytotoxicity against human SF539 cells assessed as cell growth at 0.01 uM after 48 hrs by sulforhodamine B assay; conditions: SF-539, 48 h, read-out: Activity
OVCAR-3 [2] = test: Cytotoxicity against human OVCAR-3 cells assessed as cell growth at 0.01 uM after 48 hrs by sulforhodamine B assay; conditions: OVCAR-3, 48 h, read-out: Activity
SF-295 [3] = test: Cytotoxicity against human SF295 cells assessed as cell growth at 0.001 uM after 48 hrs by sulforhodamine B assay; conditions: SF-295, 48 h, read-out: Activity
SF-539 [4] = test: Cytotoxicity against human SF539 cells assessed as cell growth at 0.001 uM after 48 hrs by sulforhodamine B assay; conditions: SF-539, 48 h, read-out: Activity
M14 = test: Cytotoxicity against human M14 cells assessed as cell growth at 0.001 uM after 48 hrs by sulforhodamine B assay; conditions: M14, 48 h, read-out: Activity
UACC-257 = test: Cytotoxicity against human UACC257 cells assessed as cell growth at 0.001 uM after 48 hrs by sulforhodamine B assay; conditions: UACC-257, 48 h, read-out: Activity
OVCAR-3 [5] = test: Cytotoxicity against human OVCAR-3 cells assessed as cell growth at 0.001 uM after 48 hrs by sulforhodamine B assay; conditions: OVCAR-3, 48 h, read-out: Activity
A498 [6] = test: Cytotoxicity against human A498 cells assessed as cell growth at 0.001 uM after 48 hrs by sulforhodamine B assay; conditions: A498, 48 h, read-out: Activity
How it was run: (§2)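 NCI-60 five-dose screen. Cells were grown in RPMI 1640 with 5% FBS and 2 mM L-glutamine, plated at 5000–40,000 cells/well and preincubated for 24 h. Time-zero plates were TCA-fixed. DMSO-solubilized drug was added at five concentrations (10-fold or ½-log serial dilutions) for 48 h at 37 °C, 5% CO2. Cells were TCA-fixed, stained with 0.4% SRB and read at 515 nm. Percent growth used time-zero, control and test absorbances.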

A549 [7] = test: Growth inhibition of human A549 cells after 48 hrs by sulforhodamine B assay; conditions: A549, 48 h
How it was run: (§3)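 NCI five-dose SRB assay in RPMI 1640 with 5% FBS and 2 mM L-glutamine. Cells were preincubated 24 h, then exposed 48 h at 37 °C to five concentrations (10-fold or half-log serial dilutions from DMSO stocks). TCA fixation, SRB staining, and absorbance at 515 nm followed. IC50 was taken where [(Ti−Tz)/(C−Tz)]×100 = 50, with Tz as time-zero cell density.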

SF-295 [8] = test: Growth inhibition of human SF295 cells after 48 hrs by sulforhodamine B assay; conditions: SF-295, 48 h; for CC50: read-out: LC50 (the source's name)
How it was run: (§4)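 NCI 60-cell screen, five-dose mode. Cells grown in RPMI 1640 with 5% FBS and 2 mM L-glutamine and plated at 5000-40,000 cells/well according to doubling time. After 24 h preincubation, a Tz plate was TCA-fixed. Five concentrations (10-fold or 1/2 log dilutions) were applied for 48 h at 37 °C. SRB staining read at 515 nm. IC50 taken from [(Ti-Tz)/(C-Tz)]×100 = 50.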

U-251 = test: Growth inhibition of human U251 cells after 48 hrs by sulforhodamine B assay; conditions: U-251, 48 h; for CC50: read-out: LC50 (the source's name); how it was run: as §4
OVCAR-3 [9] = test: Growth inhibition of human OVCAR-3 cells after 48 hrs by sulforhodamine B assay; conditions: OVCAR-3, 48 h; for CC50: read-out: LC50 (the source's name); how it was run: as §4
T47D = test: Cytotoxicity against human T47D cells assessed as cell growth at 0.01 uM after 48 hrs by sulforhodamine B assay; conditions: read-out: Activity
A549 [10] = test: Cytotoxicity against human A549 cells assessed as cell growth at 100 nM after 48 hrs by sulforhodamine B assay; conditions: A549, 48 h, read-out: Activity; how it was run: as §2
HOP-62 = test: Cytotoxicity against human HOP62 cells assessed as cell growth at 100 nM after 48 hrs by sulforhodamine B assay; conditions: HOP-62, 48 h, read-out: Activity
NCI-H23 = test: Cytotoxicity against human NCI-H23 cells assessed as cell growth at 100 nM after 48 hrs by sulforhodamine B assay; conditions: NCI-H23, 48 h, read-out: Activity
A498 [11] = test: Growth inhibition of human A498 cells after 48 hrs by sulforhodamine B assay; conditions: A498, 48 h; how it was run: as §3
TK-10 [12] = test: Growth inhibition of human TK10 cells after 48 hrs by sulforhodamine B assay; conditions: TK-10, 48 h; for CC50: read-out: LC50 (the source's name); how it was run: as §4
OVCAR-5 = test: Cytotoxicity against human OVCAR5 cells assessed as cell growth at 1 uM after 48 hrs by sulforhodamine B assay; conditions: OVCAR-5, 48 h, read-out: Activity
TK-10 [13] = test: Cytotoxicity against human TK10 cells assessed as cell growth at 1 uM after 48 hrs by sulforhodamine B assay; conditions: TK-10, 48 h, read-out: Activity
NCI-H226 = test: Cytotoxicity against human NCI-H226 cells assessed as cell growth at 10 uM; conditions: read-out: Activity; how it was run: as §1
HCC 2998 = test: Cytotoxicity against human HCC2998 cells assessed as cell growth at 10 uM; conditions: read-out: Activity
How it was run: (§5)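 Single-dose NCI-60 screen at 10 µM. Cells were grown in RPMI 1640 with 5% FBS and 2 mM L-glutamine, then treated for 48 h at 37 °C. Protein was measured by SRB staining with absorbance at 515 nm. Percentage growth was recorded, and inhibition percentage was calculated as 100 minus growth percentage.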

HCT-15 = test: Cytotoxicity against human HCT15 cells assessed as cell growth at 10 uM; conditions: read-out: Activity; how it was run: as §5

SMILES | growth at 0.1 µM (NCI/ADR-RES) [%] | growth at 0.001 µM (MDA-MB-231) [%] | growth at 0.1 µM (PC-3) [%] | growth at 10 µM (SK-OV-3) [%] | growth at 0.01 µM (HT-29) [%] | growth at 0.01 µM (SF-539 [1]) [%] | growth at 0.01 µM (OVCAR-3 [2]) [%] | growth at 0.001 µM (SF-295 [3]) [%] | growth at 0.001 µM (SF-539 [4]) [%] | growth at 0.001 µM (M14) [%] | growth at 0.001 µM (UACC-257) [%] | growth at 0.001 µM (OVCAR-3 [5]) [%] | growth at 0.001 µM (A498 [6]) [%] | GI50 (A549 [7]) [µM] | LC50 (A549 [7]) [µM] | TGI (A549 [7]) [µM] | GI50 (SF-295 [8]) [µM] | TGI (SF-295 [8]) [µM] | CC50 (SF-295 [8]) [µM] | GI50 (U-251) [µM] | also measured
COc1cc(C)cc(-c2c(-c3ccnc(-c4ccc(C(C)=O)cc4)c3)cnn2CC#N)c1 | 83 | 99 | 83 | 97.8 | 96 | 98 | 106 | 98 | 92 | 95 | 95 | 103 | 74 | 3.68 | > 100 | > 100 | 5.84 | > 100 | > 100 | 2.89 | TGI (U-251): > 100 µM; CC50 (U-251): > 100 µM; GI50 (OVCAR-3 [9]): 2.61 µM; TGI (OVCAR-3 [9]): 8.05 µM; CC50 (OVCAR-3 [9]): > 100 µM; growth at 0.01 µM (T47D): 92%; growth at 0.1 µM (A549 [10]): 83%; growth at 0.1 µM (HOP-62): 84%; growth at 0.1 µM (NCI-H23): 95%; GI50 (A498 [11]): 2.03 µM; LC50 (A498 [11]): > 100 µM; TGI (A498 [11]): > 100 µM; TGI (TK-10 [12]): > 100 µM; CC50 (TK-10 [12]): > 100 µM; growth at 1 µM (OVCAR-5): 60%; growth at 1 µM (TK-10 [13]): 43%; growth at 10 µM (NCI-H226): 83.7%; growth at 10 µM (HCC 2998): 80.8%; growth at 10 µM (HCT-15): 53.3%
COc1cc(C)cc(-c2nn(CC#N)cc2-c2ccc(-c3cccc(C(C)=O)c3)nc2)c1 | 59 | 102 | 85 | 10.1 | 93 | 89 | 104 | 99 | 94 | 94 | 94 | 102 | 76 | 3.87 | > 100 | 30.8 | 2.63 | > 100 | > 100 | 3.17 | TGI (U-251): 13.5 µM; CC50 (U-251): > 100 µM; GI50 (OVCAR-3 [9]): 1.34 µM; TGI (OVCAR-3 [9]): 3.3 µM; CC50 (OVCAR-3 [9]): 8.13 µM; growth at 0.01 µM (T47D): 93%; growth at 0.1 µM (A549 [10]): 91%; growth at 0.1 µM (HOP-62): 82%; growth at 0.1 µM (NCI-H23): 88%; GI50 (A498 [11]): 1.08 µM; LC50 (A498 [11]): 72.5 µM; TGI (A498 [11]): 5.14 µM; GI50 (TK-10 [12]): 3.28 µM; TGI (TK-10 [12]): 11.5 µM; CC50 (TK-10 [12]): > 100 µM; growth at 1 µM (OVCAR-5): 21%; growth at 1 µM (TK-10 [13]): 2%; growth at 10 µM (NCI-H226): 47.8%; growth at 10 µM (HCC 2998): 28.6%; growth at 10 µM (HCT-15): 23.4%
Cc1cc(O)cc(-c2nn(CC#N)cc2-c2ccnc(-c3ccc(Oc4ccccc4)cc3)c2)c1 | 95 | 96 | 81 | 89.6 | 104 | 88 | 103 | 99 | 88 | 95 | 95 | 92 | 88 | 2 | 24.7 | 5.07 | 4.42 | 21.2 | 75.2 | 1.61 | TGI (U-251): 2.99 µM; CC50 (U-251): 5.56 µM; GI50 (OVCAR-3 [9]): 1.88 µM; TGI (OVCAR-3 [9]): 3.95 µM; CC50 (OVCAR-3 [9]): 8.29 µM; growth at 0.01 µM (T47D): 86%; growth at 0.1 µM (A549 [10]): 87%; growth at 0.1 µM (HOP-62): 101%; growth at 0.1 µM (NCI-H23): 96%; GI50 (A498 [11]): 3.87 µM; LC50 (A498 [11]): 44.1 µM; TGI (A498 [11]): 16.7 µM; GI50 (TK-10 [12]): 4.25 µM; TGI (TK-10 [12]): 15.1 µM; CC50 (TK-10 [12]): 43.6 µM; growth at 1 µM (OVCAR-5): 35%; growth at 1 µM (TK-10 [13]): 19%; growth at 10 µM (NCI-H226): 70.3%; growth at 10 µM (HCC 2998): 28.2%; growth at 10 µM (HCT-15): 4.26%
